In ChEMBL document CHEMBL1125582, “4-hydroxythiazole inhibitors of 5-lipoxygenase” (J Med Chem, 1991):
pIC50: −log10 of the molar value.

Key:
[1] = molecular target: T1, Polyunsaturated fatty acid 5-lipoxygenase (Rattus norvegicus, UniProt P12527); assay: The compound was tested for the in vitro inhibition of 5-lipoxygenase from the 20000 g supernatant of RBI-1 cells; assay type: cell-based
T1 sequence (P12527 whole entry): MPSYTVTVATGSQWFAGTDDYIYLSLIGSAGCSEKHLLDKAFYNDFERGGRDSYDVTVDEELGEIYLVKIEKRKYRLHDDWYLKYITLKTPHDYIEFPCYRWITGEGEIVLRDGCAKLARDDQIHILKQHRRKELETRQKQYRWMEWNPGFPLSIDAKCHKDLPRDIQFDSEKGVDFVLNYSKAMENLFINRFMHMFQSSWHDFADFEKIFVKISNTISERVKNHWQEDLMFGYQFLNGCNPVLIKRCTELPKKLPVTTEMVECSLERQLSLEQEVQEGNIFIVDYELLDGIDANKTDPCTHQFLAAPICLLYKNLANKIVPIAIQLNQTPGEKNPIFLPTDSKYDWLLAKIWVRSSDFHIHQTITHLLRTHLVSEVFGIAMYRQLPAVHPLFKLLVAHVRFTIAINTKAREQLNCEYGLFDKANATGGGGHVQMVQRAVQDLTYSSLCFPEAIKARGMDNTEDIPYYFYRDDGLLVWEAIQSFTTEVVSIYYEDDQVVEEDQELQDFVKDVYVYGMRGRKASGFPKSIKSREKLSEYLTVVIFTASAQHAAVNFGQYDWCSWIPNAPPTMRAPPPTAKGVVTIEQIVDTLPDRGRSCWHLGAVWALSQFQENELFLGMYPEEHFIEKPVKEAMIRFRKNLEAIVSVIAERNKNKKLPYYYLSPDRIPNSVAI
How it was run: (§1)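 20000g supernatant of homogenized RBL-1 cells (7.5 × 10⁶ cell equiv/mL) preincubated 20 min at 37 °C with inhibitor or 2% Me₂SO vehicle in pH 6.8 BES/PIPES buffer with EDTA, NaCl, 0.7 mM CaCl₂. Reaction started with 66 μM [¹⁴C]arachidonic acid. [¹⁴C]-5-HETE counted by scintillation, corrected for [³H]-5-HETE recovery.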

[2] = molecular target: T1, Polyunsaturated fatty acid 5-lipoxygenase; assay: The compound was tested for the inhibition of 5-lipoxygenase (5-lo) in homogenized rat basophilic leukemia (RBL-1) cells; assay type: cell-based; how it was run: as §1
[3] = molecular target: T1, Polyunsaturated fatty acid 5-lipoxygenase; assay: In vitro inhibition of 5-lipoxygenase (5-lo) from the 20000 g supernatant of RBI-1 cells; assay type: cell-based
[4] = molecular target: T2, Polyunsaturated fatty acid 5-lipoxygenase (Homo sapiens, UniProt P09917); assay: The compound was tested for the inhibition of 5-lipoxygenase (5-lo) in human whole blood (HWBL); assay type: tissue-based
T2 sequence (P09917 whole entry): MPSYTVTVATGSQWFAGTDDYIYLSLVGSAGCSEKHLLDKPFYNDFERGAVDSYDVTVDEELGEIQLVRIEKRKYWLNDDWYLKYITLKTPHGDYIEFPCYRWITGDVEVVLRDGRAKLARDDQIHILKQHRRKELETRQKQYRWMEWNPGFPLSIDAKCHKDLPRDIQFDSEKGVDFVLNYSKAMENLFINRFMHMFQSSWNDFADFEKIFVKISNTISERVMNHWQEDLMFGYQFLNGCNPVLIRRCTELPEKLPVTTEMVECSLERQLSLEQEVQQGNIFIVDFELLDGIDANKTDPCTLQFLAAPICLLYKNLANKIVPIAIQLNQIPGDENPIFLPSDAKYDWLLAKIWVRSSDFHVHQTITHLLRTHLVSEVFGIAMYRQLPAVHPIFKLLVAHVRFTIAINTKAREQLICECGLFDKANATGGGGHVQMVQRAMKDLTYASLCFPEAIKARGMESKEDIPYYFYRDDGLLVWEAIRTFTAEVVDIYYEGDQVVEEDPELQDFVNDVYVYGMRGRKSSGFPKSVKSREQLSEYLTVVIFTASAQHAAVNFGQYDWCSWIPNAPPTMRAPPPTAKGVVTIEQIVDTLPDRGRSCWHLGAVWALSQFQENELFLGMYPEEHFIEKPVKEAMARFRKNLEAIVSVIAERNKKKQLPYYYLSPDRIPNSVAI
How it was run: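 Heparinized (20 units/mL) human blood preincubated 15 min at 37 °C with compound or vehicle. Challenged with A23187 in DMSO (final 50 μM) for 30 min, then chilled and centrifuged. Plasma extracted with 4 volumes methanol for at least 2 h at 3 °C. LTB₄ measured by RIA or EIA.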

[5] = molecular target: T3, Polyunsaturated fatty acid 5-lipoxygenase (Rattus norvegicus) (UniProt P12527); assay: The compound was tested for the in vitro inhibition of 5-lipoxygenase (5-lo) from the 20000 g supernatant of RBI-1 cells at a concentration of 32 uM; assay type: cell-based
T3 sequence (whole entry): T1 sequence (P12527 whole entry)
How it was run: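 RBL-1 cell homogenate, 20000g supernatant (7.5 × 10⁶ cell equiv/mL), preincubated 20 min at 37 °C with inhibitor or 2% Me₂SO vehicle in pH 6.8 BES/PIPES/EDTA/NaCl/CaCl₂ buffer; reaction started with 66 μM [¹⁴C]arachidonic acid. [¹⁴C]-5-HETE counted by scintillation, corrected by [³H]-5-HETE recovery; percent reduction vs control, single 32 μM concentration.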

Question: How did the pIC50 [1] turn out when `CN(O)C(=O)Cc1sc(-c2ccccc2)nc1O` was run?
Answer: 5.36

Question: How did the pIC50 [2] turn out when `CCCOC(=O)Oc1nc(-c2ccccc2)sc1CCC` was run?
Answer: 5.85

Question: What about the pIC50 [3] of the same molecule?
Answer: 5.48

Question: What about the pIC50 [4] of the same molecule?
Answer: 5.66

Question: How did the inhibition [5] turn out when `COP(=O)(OC)Oc1nc(-c2ccccc2)sc1-c1ccccc1` was run?
Answer: 14%
